Test results: ChEMBL document CHEMBL1255424, “Antistaphylococcal activity of ACHN-490 tested alone and in combination with other agents by time-kill assay” (2010)
≈ marks a conversion by molar mass, not a printed value.

Assays:
Format in all cases: functional
Staphylococcus aureus [1] = experiment: Antibacterial activity against hospital-acquired methicillin-resistant Staphylococcus aureus isolate 1743 after 24 hrs by modified broth macrodilution method; conditions: isolate 1743, 24 h
Summary of the method: (§1)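 MIC read after 24 h incubation by modified broth macrodilution, validated per CLSI recommendations, against recent clinical MRSA isolates (hospital- and community-acquired, hVISA, VISA, VRSA). Daptomycin tests ran in Mueller-Hinton broth with added calcium.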

Staphylococcus aureus [2] = experiment: Antibacterial activity against hospital-acquired methicillin-resistant Staphylococcus aureus isolate 1806 after 24 hrs by modified broth macrodilution method; conditions: isolate 1806, 24 h; summary of the method: as §1
Staphylococcus aureus [3] = experiment: Antibacterial activity against vancomycin-intermediate Staphylococcus aureus isolate 1008 after 24 hrs by modified broth macrodilution method; conditions: isolate 1008, 24 h; summary of the method: as §1
Staphylococcus aureus [4] = experiment: Antibacterial activity against vancomycin-intermediate Staphylococcus aureus isolate 770 after 24 hrs by modified broth macrodilution method; conditions: isolate 770, 24 h; summary of the method: as §1
Staphylococcus aureus [5] = experiment: Antibacterial activity against community-acquired methicillin-resistant panton-valentine leukocidin-positive Staphylococcus aureus isolate 1469 after 24 hrs by modified broth macrodilution method; conditions: isolate 1469, 24 h; summary of the method: as §1
Staphylococcus aureus [6] = experiment: Antibacterial activity against community-acquired methicillin-resistant panton-valentine leukocidin-positive Staphylococcus aureus isolate 1472 after 24 hrs by modified broth macrodilution method; conditions: isolate 1472, 24 h; summary of the method: as §1
Staphylococcus aureus [7] = experiment: Antibacterial activity against vancomycin-intermediate Staphylococcus aureus isolate 1004 after 24 hrs by modified broth macrodilution method; conditions: isolate 1004, 24 h; summary of the method: as §1
Staphylococcus aureus [8] = experiment: Antibacterial activity against vancomycin-intermediate Staphylococcus aureus isolate 1006 after 24 hrs by modified broth macrodilution method; conditions: isolate 1006, 24 h; summary of the method: as §1
Staphylococcus aureus [9] = experiment: Antibacterial activity against vancomycin-resistant Staphylococcus aureus isolate 1264 after 24 hrs by modified broth macrodilution method; conditions: isolate 1264, 24 h; summary of the method: as §1
Staphylococcus aureus [10] = experiment: Antibacterial activity against vancomycin-intermediate Staphylococcus aureus isolate 511 after 24 hrs by modified broth macrodilution method; conditions: isolate 511, 24 h; summary of the method: as §1
Staphylococcus aureus [11] = experiment: Antibacterial activity against vancomycin-intermediate Staphylococcus aureus isolate 1007 after 24 hrs by modified broth macrodilution method; conditions: isolate 1007, 24 h; summary of the method: as §1
Staphylococcus aureus [12] = experiment: Antibacterial activity against community-acquired methicillin-resistant panton-valentine leukocidin-positive Staphylococcus aureus isolate 593 after 24 hrs by modified broth macrodilution method; conditions: isolate 593, 24 h; summary of the method: as §1
Staphylococcus aureus [13] = experiment: Antibacterial activity against vancomycin-intermediate Staphylococcus aureus isolate 1010 after 24 hrs by modified broth macrodilution method; conditions: isolate 1010, 24 h; summary of the method: as §1
Staphylococcus aureus [14] = experiment: Antibacterial activity against vancomycin-intermediate Staphylococcus aureus isolate 555 after 24 hrs by modified broth macrodilution method; conditions: isolate 555, 24 h; summary of the method: as §1
Staphylococcus aureus [15] = experiment: Antibacterial activity against community-acquired methicillin-resistant panton-valentine leukocidin-positive Staphylococcus aureus isolate 693 after 24 hrs by modified broth macrodilution method; conditions: isolate 693, 24 h; summary of the method: as §1
Staphylococcus aureus [16] = experiment: Antibacterial activity against vancomycin-intermediate Staphylococcus aureus isolate 1017 after 24 hrs by modified broth macrodilution method; conditions: isolate 1017, 24 h; summary of the method: as §1
Staphylococcus aureus [17] = experiment: Antibacterial activity against vancomycin-intermediate Staphylococcus aureus isolate 1003 after 24 hrs by modified broth macrodilution method; conditions: isolate 1003, 24 h; summary of the method: as §1
Staphylococcus aureus [18] = experiment: Antibacterial activity against hospital-acquired methicillin-resistant Staphylococcus aureus isolate 1808 after 24 hrs by modified broth macrodilution method; conditions: isolate 1808, 24 h; summary of the method: as §1
Staphylococcus aureus [19] = experiment: Antibacterial activity against hospital-acquired methicillin-resistant Staphylococcus aureus isolate 1867 after 24 hrs by modified broth macrodilution method; conditions: isolate 1867, 24 h; summary of the method: as §1
Staphylococcus aureus [20] = experiment: Antibacterial activity against methicillin-resistant Staphylococcus aureus isolate 2003 after 24 hrs by modified broth macrodilution method; conditions: isolate 2003, 24 h; summary of the method: as §1
Staphylococcus aureus [21] = experiment: Antibacterial activity against vancomycin-intermediate Staphylococcus aureus isolate 1009 after 24 hrs by modified broth macrodilution method; conditions: isolate 1009, 24 h; summary of the method: as §1
Staphylococcus aureus [22] = experiment: Antibacterial activity against community-acquired methicillin-resistant panton-valentine leukocidin-positive Staphylococcus aureus isolate 1468 after 24 hrs by modified broth macrodilution method; conditions: isolate 1468, 24 h; summary of the method: as §1
Staphylococcus aureus [23] = experiment: Antibacterial activity against vancomycin-susceptible Staphylococcus aureus after 24 hrs by modified broth macrodilution method
Summary of the method: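 MICs determined in recent clinical MRSA isolates by a modified broth macrodilution method per CLSI recommendations, with 24 h incubation. Daptomycin tests used Mueller-Hinton broth supplemented with calcium. Value is the lowest inhibitory drug concentration.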

Staphylococcus aureus [24] = experiment: Antibacterial activity against community-acquired methicillin-resistant panton-valentine leukocidin-positive Staphylococcus aureus isolate 1471 after 24 hrs by modified broth macrodilution method; conditions: isolate 1471, 24 h; summary of the method: as §1
Staphylococcus aureus [25] = experiment: Antibacterial activity against vancomycin-resistant Staphylococcus aureus after 24 hrs by modified broth macrodilution method; summary of the method: as §1

In the case of CCCCCCCCCC(=O)N[C@@H](Cc1c[nH]c2ccccc12)C(=O)N[C@H](CC(N)=O)C(=O)N[C@@H](CC(=O)O)C(=O)N[C@@H]1C(=O)NCC(=O)N[C@@H](CCCN)C(=O)N[C@@H](CC(=O)O)C(=O)N[C@H](C)C(=O)N[C@@H](CC(=O)O)C(=O)NCC(=O)N[C@H](CO)C(=O)N[C@@H]([C@H](C)CC(=O)O)C(=O)N[C@@H](CC(=O)c2ccccc2N)C(=O)O[C@@H]1C, the MIC (Staphylococcus aureus [1]) was 0.25 mg/L (≈ 0.154 µM), the MIC (Staphylococcus aureus [2]) was 0.5 mg/L (≈ 0.309 µM) and the MIC (Staphylococcus aureus [3]) was 2 mg/L (≈ 1.23 µM). It also gave an MIC (Staphylococcus aureus [4]) of 0.5 mg/L (≈ 0.309 µM), an MIC (Staphylococcus aureus [5]) of 0.5 mg/L (≈ 0.309 µM) and an MIC (Staphylococcus aureus [6]) of 0.5 mg/L (≈ 0.309 µM). It also gave an MIC (Staphylococcus aureus [7]) of 0.5 mg/L (≈ 0.309 µM), an MIC (Staphylococcus aureus [8]) of 2 mg/L (≈ 1.23 µM) and an MIC (Staphylococcus aureus [9]) of 0.25 mg/L (≈ 0.154 µM). It also gave an MIC (Staphylococcus aureus [10]) of 1 mg/L (≈ 0.617 µM), an MIC (Staphylococcus aureus [11]) of 2 mg/L (≈ 1.23 µM) and an MIC (Staphylococcus aureus [12]) of 0.5 mg/L (≈ 0.309 µM). The MIC (Staphylococcus aureus [13]) was 1 mg/L (≈ 0.617 µM), the MIC (Staphylococcus aureus [14]) was 4 mg/L (≈ 2.47 µM) and the MIC (Staphylococcus aureus [15]) was 0.5 mg/L (≈ 0.309 µM). For the same compound, the MIC (Staphylococcus aureus [16]) was 1 mg/L (≈ 0.617 µM), the MIC (Staphylococcus aureus [17]) was 2 mg/L (≈ 1.23 µM) and the MIC (Staphylococcus aureus [18]) was 0.5 mg/L (≈ 0.309 µM). For the same compound, the MIC (Staphylococcus aureus [19]) was 0.5 mg/L (≈ 0.309 µM), the MIC (Staphylococcus aureus [20]) was 0.5 mg/L (≈ 0.309 µM) and the MIC (Staphylococcus aureus [21]) was 2 mg/L (≈ 1.23 µM). It also gave an MIC (Staphylococcus aureus [22]) of 1 mg/L (≈ 0.617 µM), an MIC (Staphylococcus aureus [23]) of 0.25 mg/L (≈ 0.154 µM) and an MIC (Staphylococcus aureus [24]) of 0.5 mg/L (≈ 0.309 µM). The MIC (Staphylococcus aureus [25]) was 0.25 mg/L (≈ 0.154 µM).
